Measurements published in PubChem BioAssay AID463080 (The Scripps Research Institute Molecular Screening Center, 2010).

Target: Wee1-like protein kinase (Homo sapiens) (UniProt P30291)
Test: WEE1 stabilizers, potency, late-stage follow-up, cell-based, HeLa, WEE1K328M-luciferase, luminescence, assay provider (AID 463080)
Conditions: HeLa WEE1K328M-luciferase stabilization
How it was run: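 test system = HeLa cells transiently expressing kinase-dead WEE1 K328M–luciferase fusion | timing = compound exposure 20 h at 37 °C, 48 h post-transfection | detection = lytic luciferase luminescence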

Wee1-like protein kinase (Homo sapiens), sequence (P30291 whole entry K328M): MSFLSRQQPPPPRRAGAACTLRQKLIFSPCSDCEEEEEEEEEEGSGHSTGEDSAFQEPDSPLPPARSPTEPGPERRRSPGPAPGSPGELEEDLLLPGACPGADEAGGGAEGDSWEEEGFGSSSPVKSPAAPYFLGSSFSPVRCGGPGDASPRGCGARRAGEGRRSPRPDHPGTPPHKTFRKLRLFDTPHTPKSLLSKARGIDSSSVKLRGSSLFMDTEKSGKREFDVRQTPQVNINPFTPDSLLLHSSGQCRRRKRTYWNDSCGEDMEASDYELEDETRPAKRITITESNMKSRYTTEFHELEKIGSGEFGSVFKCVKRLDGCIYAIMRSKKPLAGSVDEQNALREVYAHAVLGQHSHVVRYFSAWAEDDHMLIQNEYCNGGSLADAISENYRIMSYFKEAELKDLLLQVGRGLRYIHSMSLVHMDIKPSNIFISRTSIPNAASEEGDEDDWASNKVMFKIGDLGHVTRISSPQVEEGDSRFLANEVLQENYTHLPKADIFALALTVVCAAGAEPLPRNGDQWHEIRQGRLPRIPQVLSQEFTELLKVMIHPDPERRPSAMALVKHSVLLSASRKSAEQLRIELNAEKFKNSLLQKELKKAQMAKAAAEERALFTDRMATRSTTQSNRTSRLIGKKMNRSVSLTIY

`c1ccc2[nH]c(CNc3nc(N4CCOCC4)nc4c3ncn4-c3ccsc3)nc2c1` gave an EC50 of 624 nM.
`CCOC(=O)c1cccc2[nH]c(CNc3nc(N4CCOCC4)nc4c3ncn4-c3ccsc3)nc12` gave an EC50 of 207 nM.
For `CC(C)n1cnc2c(NCc3nc4c([N+](=O)[O-])cccc4[nH]3)nc(N3CCOCC3)nc21`, the EC50 was 201 nM.
With `Clc1ccc2nc(CNc3nc(N4CCOCC4)nc4c3ncn4-c3ccsc3)[nH]c2c1` the EC50 was 164 nM.
Molecule `O=[N+]([O-])c1cccc2[nH]c(CNc3nc(N4CCOCC4)nc4c3ncn4-c3ccsc3)nc12` has an EC50 of 40 nM.
